Mot1-301 SUMO: SUMOylation pathway inhibition by Mot1-301 growth rescue; hit rate 1% among 320,000; S. cerevisiae Mot1-301 growth rescue, ATP luminescence, 38.5C; percent above DMSO median, 100 means doubled; growth rescue, % at 18.8 µM;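 active = every valid replicate shows activation above 250% relative to neutral control wells; inactive = the rest, any valid replicate at or below 250%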;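 also: OY570 slx delta 5 strain wells were the positive control but not used for scaling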
rRNA inh HTS: selective bacterial rRNA inhibition in E. coli; hit rate 1.6% among 350,000; AID 720706; GFP signal change (wild-type ribosome), % (test concentration not listed); E. coli WT GFP vs humanized-ribosome RFP mutants, fluorescence, 24 h; hits give low values; DMSO median 0, no signal -100;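 active = significant combined selectivity score with lowered wild-type GFP, culture density cut under 30%, mutant RFP and density less affected; inactive = any of these conditions unmet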
PglD DTNB: PglD (C. jejuni) enzyme inhibition. hit rate 0.098% among 360,000. purified PglD enzyme, DTNB colorimetric CoA detection. inhibition, % at 12.5 µM. AID 602405; in the data active = inhibition above about 16%, passing the limit was not always enough; inconclusive = no clear call, values can overlap the other calls
Cneo AK release: causes C. neoformans cell lysis; hit rate 0.2% among 360,000; lysis activity, % at 15 µM; AID 651654; adenylate kinase release luminescence, 4 h; normalised: neutral wells 0, clomiphene wells 100;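 active = mean lysis activity across replicates of at least 80%, whatever share of replicates individually reach that level; inactive = mean lysis activity below 80%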
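Material: C. neoformans cells; Schedule: 4 h static compound exposure, 37 °C, read 1 h post-reagent; Measured by: adenylate kinase release luminescence; Read-out: signal increase indicating cell lysis; Controls: Clomiphene as positive lysis control.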
CR mimetic SO: yeast age-related superoxide inhibition as caloric restriction mimetic; S. cerevisiae aged cells, superoxide DHE fluorescence; hits give low values; superoxide response (% of plate mean), % at 10 µM; hit rate 0.18% among 330,000; AID 2690;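 active = superoxide response under a set limit, about three screen SD below normal, cut at about 65% in these data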;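 also: yeast aged for seven days with compound at 30 °C before DHE staining; 100% = average MFI of all compound-treated wells on the plate with controls excluded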
AID977621: wild-type E. coli growth inhibition versus H69 humanized strain – H69 mutant RFP, wild-type GFP, cherry-pick, dose response | activity change, negative = inhibition at 50 µM | AID 977621 | fluorescence, 24 h | 1,900 tested, under 10 active | shares compounds with rRNA inh HTS;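 active = Wild-type ribosome reporter drop at least double the humanized mutant ribosome reporter drop, growth loss under a set limit; inconclusive = no clear call, values can overlap the other calls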;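 also: wild-type GFP and H69 mutant RFP strains grown together 50/50 in each well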
AID977628: E. coli growth inhibition, wild-type GFP versus h24 humanized RFP strain, dose response, h24 mutant RFP vs wild-type GFP, cherry-pick. shares compounds with rRNA inh HTS. 1,900 tested, under 10 active. E. coli WT GFP strain growth, fluorescence, 24 h. activity change, negative = inhibition at 50 µM;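 active = compound lowering the normal-ribosome reporter at least twice as much as the humanized-ribosome reporter, growth loss under a set limit; inconclusive = no clear call, values can overlap the other calls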;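 also: wild-type GFP and h24 humanized RFP strains co-cultured 1 to 1 per well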
Active calls of the source: *. Hits are enriched below; roughly 2.2% of the tested compounds scored in any of these assays.

CO[C@@H]1CC[C@@H]2CCN(C)C(=O)C[C@H](c3ccccc3)CN(C)C(=O)c3cccc(C#N)c3OC[C@@H]1O2 was read as rRNA inh HTS -0.8, PglD DTNB 0.1 and Cneo AK release 8.3.
Screening CC(=O)c1ccc(-c2cccc([C@H]3[C@@H]4C=CC[C@@H](C)[C@@H]4C(=O)N3Cc3ccccc3)c2)cc1 returned rRNA inh HTS -18.6*, PglD DTNB -1.0, Cneo AK release 0.3, CR mimetic SO 90.8, AID977621 -0.09 and AID977628 -8.41.
Screening CC(=O)c1ccc(Sc2ccccc2N)c([N+](=O)[O-])c1 returned Mot1-301 SUMO -17.1, rRNA inh HTS -15.8*, PglD DTNB -4.8, Cneo AK release 0.3, CR mimetic SO 118.5 and AID977628 -13.1.
`COc1cccc(NC(=O)COC(=O)Cc2ccccc2[N+](=O)[O-])c1` gave Mot1-301 SUMO -3.3, rRNA inh HTS -17.1*, PglD DTNB 4.1, Cneo AK release -2.2, CR mimetic SO 92.2 and AID977628 inconclusive.
For O=C(Nc1cccc(Cl)c1)N[C@@H]1CC[C@@H](CCNC(=O)C2CCCCC2)O[C@H]1CO the results were rRNA inh HTS -0.7, PglD DTNB -0.9 and Cneo AK release 1.3.
Screening CCC(=O)N(C)C[C@@H]1Oc2cc(C#CC(C)(C)O)ccc2S(=O)(=O)N([C@H](C)CO)C[C@@H]1C returned rRNA inh HTS 0.5, PglD DTNB -2.9 and Cneo AK release -0.1.
Screening COc1ccc(-n2cccc2C=O)cc1OC returned Mot1-301 SUMO 12.3, PglD DTNB -1.7, Cneo AK release 0.8 and CR mimetic SO 88.7.
For C[C@H](CO)N1C[C@H](C)[C@@H](CN(C)C(=O)Nc2cccc3ccccc23)Oc2ccc(NC(=O)Nc3ccc(C(F)(F)F)cc3)cc2C1=O the results were rRNA inh HTS 6.2, PglD DTNB 4.4 and Cneo AK release -0.5.
`CC(c1ccc(Cl)cc1)n1c(-c2ccc3ccccc3n2)n[nH]c1=S` (stereo not given) gave Mot1-301 SUMO -38.1, rRNA inh HTS -53.6, PglD DTNB -0.3, Cneo AK release 38.2 and CR mimetic SO 91.0.
Screening CC(C)(C)S(=O)N1Cc2cc(C(=O)NCCCN3CCOCC3)nc(-c3cccc(-c4cccc(F)c4)c3)c2[C@H]1CCO (stereo not given in full) returned rRNA inh HTS -4.5, PglD DTNB -1.8 and Cneo AK release 15.9.
For O=C(Cc1ccccc1F)Nc1cc(S(=O)(=O)N2CCOCC2)ccc1N1CCOCC1 the results were Mot1-301 SUMO 7.4, rRNA inh HTS -0.7, PglD DTNB 2.7, Cneo AK release -2.8 and CR mimetic SO 75.1.
`COc1ccc(Cc2c(-c3cccc(Cl)c3)nc3ccc(Cl)cn23)c(C)c1` gave rRNA inh HTS -19.3*, PglD DTNB 5.9, Cneo AK release 0.5, AID977621 inconclusive and AID977628 -10.4.
`CCOC(=O)C(C)(C)n1nnc(-c2ccc([N+](=O)[O-])cc2)n1` gave rRNA inh HTS -23.1*, CR mimetic SO 98.1, AID977621 -7.45 and AID977628 inconclusive.
For Cn1ccc2cc(-c3ccc4ncnc(NCc5cccs5)c4c3)ccc21 the results were Mot1-301 SUMO 80.1, rRNA inh HTS -23.6*, PglD DTNB 1.8, Cneo AK release 1.5, CR mimetic SO 89.6, AID977621 inconclusive and AID977628 -10.9.
Cc1cc(O)c(C(=O)/C=C/c2cccc([N+](=O)[O-])c2)c(=O)o1 was read as Mot1-301 SUMO 0.1, rRNA inh HTS 1.7, PglD DTNB -0.4, Cneo AK release -7.2 and CR mimetic SO 89.4.
`O=C(NC(Cc1c[nH]c2ccccc12)C(=O)O)c1ccc(F)cc1` (stereo not given) gave Mot1-301 SUMO -16.2, rRNA inh HTS 2.5 and CR mimetic SO 100.3.
O=C(Cc1ccc(Cl)cc1)c1ccc(O)cc1 was read as Mot1-301 SUMO 10.4, rRNA inh HTS -37.2*, CR mimetic SO 92.6, AID977621 -3.61 and AID977628 inconclusive.
For CCn1c(SCC(=O)Nc2ccc(OC)cc2)nc2nc3c(cc2c1=O)CCCC3 the results were Mot1-301 SUMO -12.5, rRNA inh HTS -27.9*, PglD DTNB -1.9, Cneo AK release 6.6, CR mimetic SO 92.8, AID977621 0.299 and AID977628 inconclusive.
For COc1ccc(C(=O)NCC2OCCc3ccccc32)cc1 (stereo not given) the results were Mot1-301 SUMO -13.7, PglD DTNB -8.2, Cneo AK release 0.4 and CR mimetic SO 82.5.
COc1ccc(C2CC(=O)C=C(NCc3ccccc3)C2)cc1 (stereo not given) was read as Mot1-301 SUMO 9.8 and CR mimetic SO 91.2.
`Cc1ccc(CNC(=O)CCCCCNc2nc(=S)[nH]c3ccccc23)cc1` gave Mot1-301 SUMO 10.0, rRNA inh HTS 14.3 and CR mimetic SO 87.4.
`C[C@@H]1CN([C@H](C)CO)C(=O)CCCn2cc(nn2)CO[C@H]1CN(C)C` gave rRNA inh HTS 2.5, PglD DTNB -2.4 and Cneo AK release 37.7.
For CCC(=O)N(C)C[C@H]1Oc2ncc(/C=C/c3ccccc3)cc2C(=O)N([C@@H](C)CO)C[C@@H]1C the results were rRNA inh HTS -4.1, PglD DTNB 2.0 and Cneo AK release 4.2.
CC(c1ccco1)N(C(=O)c1cc(Cl)cc(Cl)c1)c1ccccn1 (stereo not given) was read as Mot1-301 SUMO -8.4, rRNA inh HTS -14.7, PglD DTNB -2.6, Cneo AK release 0.1 and CR mimetic SO 101.3.
`O=C1N2c3ccccc3CCc3cccc(c32)C1(O)C(F)(F)F` (stereo not given) gave Mot1-301 SUMO 328.9, rRNA inh HTS -16.7*, PglD DTNB 2.8, Cneo AK release -3.2, CR mimetic SO 104.0 and AID977621 -14.4.
`COc1cccc(NC(=S)NC(=O)/C=C/c2ccc(F)cc2)c1` gave Mot1-301 SUMO -26.1, rRNA inh HTS 15.8, PglD DTNB -0.9, Cneo AK release 2.0 and CR mimetic SO 91.7.
Screening CN1OC[C@@H]2CN(C(=O)c3ccco3)[C@H](c3ccc(-c4ccc(C#N)cc4)cc3)C[C@@H]21 returned rRNA inh HTS -18.7*, AID977621 -5.44 and AID977628 -4.72.
Screening COc1ccc(NC(=O)N(C)C[C@H]2OCCCC[C@@H](C)Oc3ccc(NS(=O)(=O)c4ccc(Cl)cc4)cc3C(=O)N([C@H](C)CO)C[C@@H]2C)cc1 returned rRNA inh HTS 1.5, PglD DTNB -2.7 and Cneo AK release -2.3.

Source: PubChem BioAssay
